# According to ChEMBL document CHEMBL2021903, “3-Deoxy-3,4-dehydro analogs of XM462. Preparation and activity on sphingolipid metabolism and cell fate” (Bioorg Med Chem, 2012):
# Calls of active or inactive are those of the source. No cut-off for these calls is given here.
# What was measured:
# [1] = target: Neutral ceramidase (Homo sapiens) (UniProt Q9NR71); assay: Inhibition of nCDase using CerC12NBD as substrate after 1 hr by HPLC-FD analysis
# Method in brief: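 Moh. pAS cells transfected to overexpress neutral ceramidase. Lysates (sonicated in 1 mM Tris–HCl, 0.1 mM EDTA, pH 7.5) incubated 1 h, 37 °C, with 5 µM CerC12NBD in 25 mM Tris–HCl pH 7.5, 1% sodium cholate, ±50 µM compound. Intact cells treated 4 h with 50 µM compound before lysis and assay. Read-out HPLC-fluorescence.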
# [2] = test system: A549; assay: Effect on sphingolipidome in human A549 cells assessed as increase in C18-ceramide per 10^6 cells at 10 uM after 24 hrs by UPLC-TOF analysis (reference value: 4.8 +/- 0.5 pmol/10^6 cells); assay type: functional
# Method in brief: (§1)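 Cells incubated with compound at 10 µM, 24 h (A549) or 14 h (HCT116); lipids then extracted and profiled. Long-chain bases and phosphates were read by LC-MS/MS (positive electrospray, selected reaction monitoring, C17-dihydrosphingosine and C17-dihydrosphingosine-1-phosphate transitions monitored). Amounts expressed as pmol per 10⁶ cells. Mean ± SD of triplicates; unpaired two-tailed t-test versus control.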
# [3] = test system: HCT-116; assay: Effect on sphingolipidome in human HCT116 cells assessed as increase in dihydroceramide per 10^6 cells at 10 uM after 14 hrs by UPLC-TOF analysis relative to control; assay type: functional; method in brief: as §1
# [4] = test system: HCT-116; assay: Effect on sphingolipidome in human HCT116 cells assessed as increase in dihydrosphingomyelins per 10^6 cells at 10 uM after 14 hrs by UPLC-TOF analysis relative to control; assay type: functional, cell-based; method in brief: as §1
# [5] = test system: HCT-116; assay: Effect on sphingolipidome in human HCT116 cells assessed as increase in glucosyldihydroceramides per 10^6 cells at 10 uM after 14 hrs by UPLC-TOF analysis relative to control; assay type: functional, cell-based; method in brief: as §1
# [6] = test system: HCT-116; assay: Effect on sphingolipidome in human HCT116 cells assessed as reduction in glucosylceramides per 10^6 cells at 10 uM after 14 hrs by UPLC-TOF analysis relative to control; assay type: functional, cell-based; method in brief: as §1
# [7] = test system: HCT-116; assay: Effect on sphingolipidome in human HCT116 cells assessed as reduction in sphingomyelins per 10^6 cells at 10 uM after 14 hrs by UPLC-TOF analysis relative to control; assay type: functional, cell-based; method in brief: as §1
# [8] = test system: HCT-116; assay: Effect on sphingolipidome in human HCT116 cells assessed as increase in C18-ceramide per 10^6 cells at 10 uM after 14 hrs by UPLC-TOF analysis relative to control (reference value: 3.9 +/- 0.3 pmol/10^6 cells); assay type: functional; method in brief: as §1
# [9] = test system: HCT-116; assay: Effect on sphingolipidome in human HCT116 cells assessed as reduction in C24-ceramide per 10^6 cells at 10 uM after 14 hrs by UPLC-TOF analysis relative to control; assay type: functional, cell-based; method in brief: as §1
# [10] = test system: HCT-116; assay: Effect on sphingolipidome in human HCT116 cells assessed as reduction in C16-sphingomyelin per 10^6 cells at 10 uM after 14 hrs by UPLC-TOF analysis relative to control; assay type: functional, cell-based; method in brief: as §1
# [11] = test system: HCT-116; assay: Effect on sphingolipidome in human HCT116 cells assessed as sphingosine-1-phosphate level per 10^6 cells at 10 uM after 14 hrs by UPLC-TOF analysis (reference value: 1.49 +/- 0.70/10^6 cells); assay type: functional; method in brief: as §1
# [12] = test system: HCT-116; assay: Effect on sphingolipidome in human HCT116 cells assessed as dihydrosphingosine-1-phosphate level per 10^6 cells at 10 uM after 14 hrs […] relative to control; assay type: functional, cell-based
# [13] = test system: HCT-116; assay: Cytotoxicity against human HCT116 cells after 24 hrs by MTT assay; assay type: functional; conditions: HCT-116, 24 h, read-out: LD50 (the source's name)
# Method in brief: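 Cells seeded at 10⁵ cells/mL; after 24 h medium replaced with fresh medium with or without test compounds across a concentration range. Viable cells counted by MTT after 24 h of treatment. LD₅₀ (µM) obtained by regression analysis of dose–response curves from two experiments with triplicates. HCT116 kept in low-glucose DMEM with 10% FBS at 37 °C, 5% CO2; cells used at about 80% confluence.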
# [14] = test system: HCT-116; assay: Induction of apoptosis in human HCT116 cells at 15 uM after 14 hrs by Annexin V-propidium iodide staining based flow cytometry; assay type: functional, cell-based
# Method in brief: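 HCT116 (clone 40–16) in low-glucose DMEM with 10% FBS and 1% penicillin–streptomycin, seeded 2.5×10⁵ cells/mL. After 24 h, medium replaced with compound-containing medium; ethanol vehicle to controls. After incubation, cells PBS-washed, trypsinized, stained with Annexin V and propidium iodide, analysed by flow cytometry. Mean ± SD, 3 experiments in triplicate.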
# [15] = test system: HCT-116; assay: Induction of […] in human HCT116 cells at 20 uM after 14 hrs by Annexin V-propidium iodide staining based flow cytometry; assay type: functional
# [16] = target: T1, Sphingolipid delta(4)-desaturase DES1 (Homo sapiens) (UniProt O15121); assay: Inhibition of Des1 in human A549 cells assessed as formation of CerC6NBD from dhCerC6NBD at =>100 uM after 4 hrs by HPLC-FD analysis; assay type: cell-based
# T1 sequence (whole entry): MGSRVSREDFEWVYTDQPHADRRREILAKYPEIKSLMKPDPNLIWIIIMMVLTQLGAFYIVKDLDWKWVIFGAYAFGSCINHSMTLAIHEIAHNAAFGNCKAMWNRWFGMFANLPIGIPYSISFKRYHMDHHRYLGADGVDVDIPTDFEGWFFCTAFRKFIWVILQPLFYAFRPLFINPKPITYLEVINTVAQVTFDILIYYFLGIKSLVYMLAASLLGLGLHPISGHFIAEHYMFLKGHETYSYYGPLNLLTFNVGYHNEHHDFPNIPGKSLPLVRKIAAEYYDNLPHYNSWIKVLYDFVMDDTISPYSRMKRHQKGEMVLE
# Method in brief: (§2)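 Des1 activity in A549 and HCT116 cells: intact cells seeded 2×10⁵/well and incubated 4 h with dhCerC6NBD and compound. Dose–response used cell lysates incubated 4 h with 10 µM dhCerC6NBD plus graded compound. CerC6NBD measured by HPLC with fluorescence detection. IC50 from sigmoidal variable-slope regression; mean ± SD, three experiments in triplicate.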
# [17] = target: T1, Sphingolipid delta(4)-desaturase DES1 (Homo sapiens); assay: Inhibition of Des1 in human HCT116 cells assessed as formation of CerC6NBD from dhCerC6NBD at =>100 uM after 4 hrs by HPLC-FD analysis; assay type: cell-based; conditions: HCT-116; method in brief: as §2
# [18] = test system: A549; assay: Effect on sphingolipidome in human A549 cells assessed as increase in dihydroceramide per 10^6 cells at 10 uM after 24 hrs by UPLC-TOF analysis relative to control; assay type: functional; method in brief: as §1
# Neutral ceramidase (Homo sapiens), sequence (Q9NR71 whole entry): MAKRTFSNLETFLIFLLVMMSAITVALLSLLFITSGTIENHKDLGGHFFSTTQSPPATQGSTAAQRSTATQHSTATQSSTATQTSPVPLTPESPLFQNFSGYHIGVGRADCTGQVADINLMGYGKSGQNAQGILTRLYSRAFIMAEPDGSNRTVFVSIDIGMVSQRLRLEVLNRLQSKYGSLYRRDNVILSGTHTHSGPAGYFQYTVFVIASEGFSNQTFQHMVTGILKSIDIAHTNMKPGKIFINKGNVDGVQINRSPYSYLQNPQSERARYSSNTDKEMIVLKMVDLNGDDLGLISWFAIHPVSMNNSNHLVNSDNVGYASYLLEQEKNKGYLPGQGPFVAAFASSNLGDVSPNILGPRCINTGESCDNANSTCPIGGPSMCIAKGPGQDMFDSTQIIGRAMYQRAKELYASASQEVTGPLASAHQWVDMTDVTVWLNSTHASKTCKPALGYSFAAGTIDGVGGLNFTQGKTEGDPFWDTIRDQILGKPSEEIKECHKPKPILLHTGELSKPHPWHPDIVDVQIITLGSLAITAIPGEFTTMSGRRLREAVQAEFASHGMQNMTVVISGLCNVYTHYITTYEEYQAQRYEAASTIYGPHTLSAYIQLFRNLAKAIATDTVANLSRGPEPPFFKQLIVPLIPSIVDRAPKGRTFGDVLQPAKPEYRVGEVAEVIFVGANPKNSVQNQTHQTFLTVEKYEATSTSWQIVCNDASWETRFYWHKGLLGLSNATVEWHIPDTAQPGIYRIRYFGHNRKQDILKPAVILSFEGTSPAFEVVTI
SMILES,inhibition [1],Activity [2] [pmol],fold change (FC) [3],Activity [4],Activity [5],Activity [6],Activity [7],Activity [8] [pmol],Activity [9],Activity [10],Activity [11] [pmol],Activity [12],CC50 [13] [µM],Activity [14],Activity [15],inhibition [16] [%],inhibition [17] [%],fold change (FC) [18]
CCCCCCCCCCCCCS/C=C/[C@H](CO)NC(=O)C(C)(C)C,inactive,7,4.5,Active,Active,Active,Active,10.8,Active,Active,2.17,inactive,30,Active,inactive,50,50,1.9
CCCCCCCCCCCCCS/C=C/[C@H](CO)NC(=O)CCCCCCC,inactive,11.5,8.5,Active,Active,Active,Active,16,Active,Active,1.25,inactive,28,Active,inactive,–,–,3.5
CCCCCCCCCCCCCS/C=C/[C@H](CO)NC(=O)c1ccc(C(C)(C)C)cc1,inactive,–,–,–,–,–,–,–,–,–,–,–,81,–,–,50,50,–
